From PMC3662250 (Synlett : accounts and rapid communications in synthetic …, 2010) come the findings set out here.

This assay addresses human ΔF508-CFTR (Homo sapiens, UniProt P13569, DEL508-508). Description: ΔF508-CFTR corrector activity assay. The settings on record: comparison with bithiazole 27 of earlier studies. It counts as cell-based. Put shortly: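 FRT cells expressing ΔF508-CFTR, with FRT-null cells as counter-screen. Cells were PBS-washed, then incubated 20 min with forskolin (20 µM) plus genistein (50 µM). Fluorescence (ex 500, em 535 nm) was read 2 s baseline, then 12 s after adding PBS with 137 mM Cl− replaced by I−. Initial slope was extrapolated from an exponential fit of the final 11.5 s. Controls were DMSO vehicle, a bithiazole corrector and CFTRinh-172 inhibition.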

Regarding `Cc1cccc(Nc2ncnc3onc(-c4ccc(F)cc4)c23)c1C` [Compound 7], the “Vmax compared with s-cis locked bithiazole 27” value was “greater Vmax value”.
